According to ChEMBL document CHEMBL4270630:

Legend:
[1] = Selectivity index, ratio of MCC for MDCK cells to EC50 for Influenza A virus A/HK/7/87(H3N2) infected in MDCK cells assessed as reduction in virus-induced cytopathic effect by microscopic method; type: toxicity, cell-based; details: dog, read-out: Selectivity Index
Method in brief: (§1)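 Selectivity index is MCC divided by EC50. MCC comes from microscopy of mock-infected MDCK cells. EC50 comes from microscopic scoring of virus-induced CPE in MDCK cells infected at an MOI of 0.0004 PFU/cell with TPCK-trypsin. Both readings were taken after 3 days at 35 °C.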

Influenza B virus [2] = test: Antiviral activity against Influenza B virus B/Ned/537/05 infected in MDCK cells assessed as reduction in virus-induced cytopathic effect after 3 days by microscopic method; type: functional, organism-based; details: B/Ned/537/05, MDCK, 72 h
Method in brief: (§2)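 Semi-confluent MDCK cells were infected at an MOI of 0.0004 PFU/cell in Ultra-MDCK infection medium with 2 μg/mL TPCK-trypsin, together with compounds. After 3 days at 35 °C, CPE was scored by microscopy and confirmed by MTS formazan viability. Values are means of two to five independent tests.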

MDCK = test: Cytotoxicity against MDCK cells assessed as reduction in cell viability after 3 days by MTS assay; type: cell-based, Canis lupus familiaris; details: dog, mdck, 72 h
Influenza A virus [3] = test: Antiviral activity against Influenza A virus A/PR/8/34(H1N1) infected in MDCK cells after 3 days by MTS assay; type: functional, organism-based, A/Puerto Rico/8/1934(H1N1); details: Influenza A virus, A/Puerto Rico/8/1934(H1N1), MDCK, 72 h
Method in brief: as §2, with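 “viability. EC50 is the concentration giving 50% inhibition of virus-induced CPE.” for “viability.”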

H3N2 subtype [4] = test: Antiviral activity against Influenza A virus A/HK/7/87(H3N2) infected in MDCK cells after 3 days by MTS assay; type: functional, organism-based; details: A/Hong Kong/7/1987(H3N2), 72 h
Method in brief: as §2, with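 “viability. EC50 is the concentration giving 50% inhibition of virus-induced CPE.” for “viability.”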

H3N2 subtype [5] = test: Antiviral activity against Influenza A virus A/HK/7/87(H3N2) infected in MDCK cells assessed as reduction in virus-induced cytopathic effect after 3 days by microscopic method; type: functional, organism-based; details: A/Hong Kong/7/1987(H3N2), 72 h
Method in brief: as §2, with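 “viability. EC50 is the concentration giving 50% inhibition of virus-induced CPE.” for “viability.”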

Influenza A virus [6] = test: Antiviral activity against Influenza A virus A/Virginia/ATCC3/2009(H1N1pdm) infected in MDCK cells after 3 days by MTS assay; type: functional, organism-based, Influenza A virus (A/Virginia/03/2009(H1N1)); details: 72 h
Method in brief: as §2, with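 “viability. EC50 is the concentration giving 50% inhibition of virus-induced CPE.” for “viability.”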

Influenza B virus [7] = test: Antiviral activity against Influenza B virus B/Ned/537/05 infected in MDCK cells after 3 days by MTS assay; type: functional, organism-based; details: B/Ned/537/05, MDCK, 72 h; method in brief: as §2
[8] = Selectivity index, ratio of MCC for MDCK cells to EC50 for Influenza A virus A/PR/8/34(H1N1) infected in MDCK cells assessed as reduction in virus-induced cytopathic effect by microscopic method; type: toxicity, cell-based; details: dog, read-out: Selectivity Index; method in brief: as §1
[9] = Cytotoxicity against MDCK cells assessed as alteration in cell morphology after 3 days by microscopic method; type: cell-based, Canis lupus familiaris; details: dog
Method in brief: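 Mock-infected MDCK cells were treated with compounds in parallel with the antiviral assay, 3 days at 35 °C. MCC is the concentration causing minimal change in cell morphology by microscopy. CC50 is the 50% cytotoxic concentration by MTS formazan viability assay.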

[10] = Selectivity index, ratio of MCC for MDCK cells to EC50 for Influenza B virus B/HK/05/72 infected in MDCK cells assessed as reduction in virus-induced cytopathic effect by microscopic method; type: toxicity, cell-based; details: dog, read-out: Selectivity Index; method in brief: as §1
Influenza A virus [11] = test: Antiviral activity against Influenza A virus A/Virginia/ATCC3/2009(H1N1pdm) infected in MDCK cells assessed as reduction in virus-induced cytopathic effect after 3 days by microscopic method; type: functional, organism-based, Influenza A virus (A/Virginia/03/2009(H1N1)); details: 72 h
Method in brief: as §2, with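 “viability. EC50 is the concentration giving 50% inhibition of virus-induced CPE.” for “viability.”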

Influenza A virus [12] = test: Antiviral activity against Influenza A virus A/PR/8/34(H1N1) infected in MDCK cells assessed as reduction in virus-induced cytopathic effect after 3 days by microscopic method; type: functional, organism-based, A/Puerto Rico/8/1934(H1N1); details: Influenza A virus, A/Puerto Rico/8/1934(H1N1), MDCK, 72 h
Method in brief: as §2, with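 “viability. EC50 is the concentration giving 50% inhibition of virus-induced CPE.” for “viability.”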

[13] = Selectivity index, ratio of MCC for MDCK cells to EC50 for Influenza B virus B/Ned/537/05 infected in MDCK cells assessed as reduction in virus-induced cytopathic effect by microscopic method; type: toxicity, cell-based; details: dog, read-out: Selectivity Index; method in brief: as §1
[14] = Selectivity index, ratio of MCC for MDCK cells to EC50 for Influenza A virus A/Virginia/ATCC3/2009(H1N1pdm) infected in MDCK cells assessed as reduction in virus-induced cytopathic effect by microscopic method; type: toxicity, cell-based; details: dog, read-out: Selectivity Index; method in brief: as §1
Influenza A virus [15] = test: Antiviral activity against Influenza A virus A/PR/8/34(H1N1) GFP-fused pseudotyped lentiviral particle expressing H1-HA/N1-NA infected in MDCK cells assessed as inhibition of pseudoparticle entry after 3 days by flow cytometry; type: functional, organism-based; details: A/Puerto Rico/8/1934(H1N1)
Method in brief: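 MDCK cells were seeded at 7500/well and one day later were exposed to compounds plus GFP lentiviral pseudoparticles bearing A/PR/8/34 H1-HA and N1-NA, with HA0 activated by trypsin. After 3 days the cells were trypsinized, fixed in paraformaldehyde and analysed for GFP by flow cytometry. Entry inhibition was taken as the reduction in GFP signal. Data are the mean ± SEM of four independent experiments.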

Human coronavirus 229E [16] = test: Antiviral activity against Human coronavirus 229E infected in human A549 cells assessed as reduction in virus RNA level after 3 days by qRT-PCR method; type: functional; details: A549, 72 h
Method in brief: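 Confluent A549 cells were infected with HCoV-229E in 2% FCS medium with compounds present. The inoculum was removed at 1 h and compounds were kept on at 35 °C. Supernatants were harvested at day 3, lysed at 75 °C for 10 min, and viral genome copies counted by one-step qRT-PCR.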

Human coronavirus 229E [17] = test: Antiviral activity against Human coronavirus 229E infected in HEL299 cells assessed as reduction in virus induced cytopathic effect after 5 days by microscopic method; type: functional, organism-based; details: HEL 299, 120 h
Method in brief: (§3)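 Confluent HEL 299 cells in medium with 2% FCS were exposed to HCoV-229E (100 CCID50/well) together with compounds and held for 5 days at 35 °C. EC50 (CPE reduction) and MCC (minimal morphology change) were determined by microscopy. SI is MCC/EC50.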

[18] = Cytotoxicity against HEL299 cells assessed as changes in cell morphology after 5 days by microscopic method; type: cell-based, HEL 299; details: human; method in brief: as §3
[19] = Cytotoxicity against human A549 cells assessed as changes in cell morphology after 3 days by microscopic method; type: cell-based
Method in brief: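 Mock-infected A549 cells were incubated with compounds for 3 days. MCC is the concentration causing minimal change in cell morphology by microscopy.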

[20] = Selectivity index, ratio of MCC for HEL299 cells to EC50 for Human coronavirus 229E infected in HEL299 cells; type: toxicity, cell-based; details: read-out: Selectivity Index; method in brief: as §3

Compound | EC50 (Influenza B virus [2]) [µM] | CC50 (MDCK) [µM] | EC50 (Influenza A virus [3]) [µM] | EC50 (H3N2 subtype [4]) [µM] | EC50 (H3N2 subtype [5]) [µM] | EC50 (Influenza A virus [6]) [µM] | EC50 (Influenza B virus [7]) [µM] | MCC at 72 h [9] [µM] | EC50 (Influenza A virus [11]) [µM] | EC50 (Influenza A virus [12]) [µM] | inhibition (Influenza A virus [15]) | also measured
CCCCCCCCSC1=C(SCCCCCCCC)C(=O)N(Cc2cn(C3C(=O)N[C@@H]4Cc5ccc(c(Cl)c5)Oc5cc6cc(c5O)Oc5ccc(cc5Cl)[C@@H](O[C@@H]5O[C@H](CO)[C@@H](O)[C@H](O)[C@H]5NC(C)=O)[C@H]5NC(=O)[C@H](NC(O)[C@@H]6NC(=O)[C@@H](NC4=O)c4cc(O)cc(c4)Oc4cc3ccc4O)c3ccc(O)c(c3)-c3c(O)cc(O)cc3[C@H](C(=O)O)NC5=O)nn2)C1=O (some centres undefined) | 6.7 | 49 | 12 | 6.3 | 8.9 | 3.4 | 7.2 | 73 | 4.4 | 9.2 | – | selectivity ratio [1]: 10; selectivity ratio [8]: 10; selectivity ratio [10]: 10; selectivity ratio [13]: 10; selectivity ratio [14]: 10
CC(C)c1ccccc1NCCN1CCCCC1 | – | – | – | – | – | – | – | – | – | – | Dose-dependent effect | –
CCN(CC)CCCC(C)Nc1ccnc2cc(Cl)ccc12 (centres undefined) | – | – | – | – | – | – | – | – | – | – | Dose-dependent effect | –
CC(=O)N[C@H]1[C@H](O[C@@H]2c3ccc(c(Cl)c3)Oc3cc4cc(c3O)Oc3ccc(cc3Cl)C[C@H]3NC(=O)[C@H](NS(=O)(=O)c5ccc(C)cc5)c5ccc(O)c(c5)Oc5cc(O)cc(c5)[C@H](NC3=O)C(=O)N[C@H]4C(O)N[C@H]3C(=O)N[C@H]2C(=O)N[C@@H](C(=O)O)c2cc(O)cc(O)c2-c2cc3ccc2O)O[C@H](CO)[C@@H](O)[C@@H]1O (some centres undefined) | 11 | > 100 | 11 | 19 | 41 | 32 | 12 | 100 | 30 | 9 | – | EC90 (Human coronavirus 229E [16]): 4.9 µM; EC99 (Human coronavirus 229E [16]): 10 µM; EC50 (Human coronavirus 229E [17]): 5.2 µM; MCC at 120 h [18]: ≥ 100 µM; MCC at 72 h [19]: > 50 µM; selectivity ratio [20]: 19
CCc1ccccc1OCCN1CCCCCC1 | – | – | – | – | – | – | – | – | – | – | Dose-dependent effect | –
